Values after ≈ are worked out from the molar mass of the structure shown. Active and inactive are the calls of the source. The calls are words filed in the database; no cut-off is given here.
Key:
[1] = test system: Mycobacterium tuberculosis; assay: Antitubecular activity against Mycobacterium tuberculosis […] assessed as growth inhibition after 4 days by microplate Alamar blue assay; assay type: functional; settings: 96 h
Procedure, shortened: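 Replicating M. tuberculosis […] cultures in microplate alamar blue (resazurin) format. MIC was read out and reported in μg/mL, with μM in parentheses. Rifampin and isonicotinylhydrazine served as positive controls.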

[2] = test system: Mycobacterium tuberculosis; assay: Antitubecular activity against Mycobacterium tuberculosis […] assessed as growth inhibition by low oxygen recovery assay; assay type: functional
Procedure, shortened: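 Non-replicating M. tuberculosis […] under low-oxygen conditions, with growth assessed on recovery (LORA). Endpoint was MIC, in μg/mL with μM in parentheses. Rifampin and isonicotinylhydrazine were the positive controls.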

[3] = test system: Vero; assay: Cytotoxicity against African green monkey Vero cells after 72 hrs by MTS-PMS assay; assay type: cell-based; settings: Chlorocebus sabaeus
Procedure, shortened: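 Vero cells were assayed by MTS-PMS colorimetric read-out, with rifampin as the positive control. The procedure follows an earlier report. Values are given as IC50.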

[4] = test system: NCI-H460; assay: Cytotoxicity against human NCI-H460 cells at 5 uM after 72 hrs by Alamar blue assay; assay type: functional, cell-based
Procedure, shortened: (§1)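 The human cancer cell panel was assayed by resazurin (alamarBlue) read-out, with 5.0 μM as the highest concentration tested and doxorubicin as the positive control. The procedure follows an earlier report.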

[5] = test system: MDA-MB-231; assay: Cytotoxicity against human MDA-MB-231 cells at 5 uM after 72 hrs by Alamar blue assay; assay type: functional, cell-based; procedure, shortened: as §1
[6] = test system: MCF7; assay: Cytotoxicity against human MCF7 cells at 5 uM after 72 hrs by Alamar blue assay; assay type: functional, cell-based; procedure, shortened: as §1
[7] = test system: PC-3M; assay: Cytotoxicity against human PC3M cells at 5 uM after 72 hrs by Alamar blue assay; assay type: functional, cell-based; procedure, shortened: as §1
[8] = test system: SF-268; assay: Cytotoxicity against human SF268 cells at 5 uM after 72 hrs by Alamar blue assay; assay type: functional, cell-based; procedure, shortened: as §1

SMILES | MIC [1] [mg/L] | MIC [2] [mg/L] | IC50 [3] [µM] | Activity [4] | Activity [5] | Activity [6] | Activity [7] | Activity [8]
CO[C@H]1/C=C/O[C@@]2(C)Oc3c(C)c(O)c4c(O)c(c(/C=N/N5CCN(C)CC5)c(O)c4c3C2=O)NC(=O)/C(C)=C\C=C\[C@H](C)[C@H](O)[C@@H](C)[C@@H](O)[C@@H](C)[C@H](OC(C)=O)[C@@H]1C [RIFAMPIN] | 0.07 (≈ 0.0851 µM) | 0.1 (≈ 0.122 µM) | 132 |  |  |  |  | 
CC1=C[C@@]2(C)C(=C(C)[C@H]3[C@H]4C[C@@H](C)C[C@@H](C)[C@@H]4[C@@H]4Oc5ccc(cc5)C[C@H]5C(=O)NC(=O)[C@@H]5C(=O)[C@H]2[C@H]43)[C@H]1C | 5.9 (≈ 11.2 µM) | 15.4 (≈ 29.2 µM) | 32.4 | inactive | inactive | inactive | inactive | inactive
NNC(=O)c1ccncc1 [ISONIAZID] | 0.03 (≈ 0.219 µM) | > 17.5 |  |  |  |  |  | 
CC1=C[C@@]2(C)C(=C(C)[C@H]3[C@H]4C[C@@H](C)C[C@@H](C)[C@@H]4[C@@H]4Oc5ccc(cc5)CC5(O)NC(=O)C6(O[C@H]56)C(=O)[C@H]2[C@H]43)[C@H]1C (some centres not stated) | 5.2 (≈ 9.56 µM) | 13.4 (≈ 24.6 µM) | 35.7 | inactive | inactive | inactive | inactive | inactive
CC1=C[C@@]2(C)C(=C(C)[C@H]3[C@H]4C[C@@H](C)C[C@@H](C)[C@@H]4[C@@H]4Oc5ccc(cc5)C[C@@H]5C(=O)NC(=O)[C@H]5C(=O)[C@H]2[C@H]43)[C@H]1C | 20.1 (≈ 38.1 µM) | 41.1 (≈ 77.9 µM) | 33.6 | inactive | inactive | inactive | inactive | inactive
CC1=C[C@@]2(C)C(=C(C)[C@H]3[C@H]4C[C@@H](C)C[C@@H](C)[C@@H]4[C@@H]4Oc5ccc(cc5)C[C@@H]5C(=O)N(C)C(=O)[C@H]5C(=O)[C@H]2[C@H]43)[C@H]1C | > 100 | > 100 | 145 | inactive | inactive | inactive | inactive | inactive
